Hits are enriched below; roughly 1.7% of the tested compounds scored in any of these assays.
Rtt109 Vps75 – C. albicans Rtt109 histone acetyltransferase inhibition; Q5AAJ8; purified Rtt109/Vps75, ThioGlo CoA-SH fluorescence, 4 h; inhibition, % at 34.9 µM; actives 0.16% (n = 330,000); AID 540336;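 active = inhibition of at least 50% in every replicate; inconclusive = best replicate reaches 50% inhibition but some replicates fall short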
Target sequence (Q5AAJ8 whole entry, looked up): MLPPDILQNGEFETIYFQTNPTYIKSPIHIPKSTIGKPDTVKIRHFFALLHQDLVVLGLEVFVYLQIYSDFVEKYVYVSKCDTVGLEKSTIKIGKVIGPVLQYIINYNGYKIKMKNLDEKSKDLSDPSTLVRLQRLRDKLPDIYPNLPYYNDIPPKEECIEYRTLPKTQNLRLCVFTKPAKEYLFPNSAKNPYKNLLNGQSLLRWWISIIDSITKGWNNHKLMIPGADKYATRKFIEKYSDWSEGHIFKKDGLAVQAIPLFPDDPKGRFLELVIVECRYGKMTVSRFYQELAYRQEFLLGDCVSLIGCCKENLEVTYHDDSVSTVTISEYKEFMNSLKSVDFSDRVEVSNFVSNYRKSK
CSC inhib – blocks cancer stem cells. inhibition, % at 7.5 µM. AID 2717. cancer stem cell-like cells viability, luminescence. actives 1.1% (n = 300,000); in the data active = inhibition above about 75%; inconclusive = no clear call, values can overlap the other calls; tested in HMLE shEcad cells
SKKanGAS inh – SKKanGAS growth inhibition | S. pyogenes SKKanGAS, kanamycin growth, BacTiter-Glo, 6 h | inhibition, % at 7.5 µM | actives 1.3% (n = 300,000) | AID 1662;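 active = mean replicate score, as percent of positive control median, at least 50; inconclusive = mean below 50 but one replicate at or above 50; inactive = mean and every replicate below 50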;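 also: strain carries kanamycin resistance gene driven by streptokinase promoter and grows in 40 µg/ml kanamycin; loss of luminescence reflects streptokinase promoter inhibition or plain growth inhibition; 0% = median of DMSO wells and 100% = positive control at its reference dose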
PfHsp90 set2 – growth inhibition of yeast expressing Plasmodium Hsp90 | actives 0.32% (n = 310,000) | S. cerevisiae expressing PfHsp90, BacTiter-Glo ATP, 48 h; yeast lacking PDR1 and PDR3 efflux regulators | inhibition, % at 9.4 µM;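 active = every replicate shows inhibition above about 80%, whatever the replicate mean, limit read from the data; inconclusive = mean inhibition reaches the set limit but some replicate falls short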;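 also: 0% = DMSO neutral controls and 100% = 20 µM radicicol positive controls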
PglD inh – PglD (C. jejuni) enzyme inhibition; actives 0.098% (n = 360,000); purified PglD enzyme, DTNB colorimetric CoA detection; inhibition, % at 12.5 µM; AID 602405; in the data active = inhibition above about 16%, passing the limit was not always enough; inconclusive = no clear call, values can overlap the other calls
FN deposit inh – fibronectin deposition inhibition; actives 0.086% (n = 350,000); inhibition, % at 12.6 µM; AH1F fibroblasts, Alexa488-fibronectin deposition fluorescence, overnight; AID 743247;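 active = mean inhibition across replicates of 30% or more, regardless of how many single replicates reach that level; inconclusive = mean under 30% yet at least half of replicates reach 30%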;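 also: positive control wells lacked labelled fibronectin entirely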
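Material: AH1F fibroblast monolayer depositing Alexa488-labelled fibronectin into matrix / Amount: 10000 AH1F cells per well / Signal: fluorescence 485/525 nm / Medium: DMEM, 2% serum / Compound: single dose, pinned / Incubation: 1 h cell adhesion before compound, then overnight fibronectin incubation / Reagent: Alexa488-FN, 24 nM final / Read-out: inhibition of fibronectin deposition signal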
PglD inh SP – blocks Campylobacter jejuni PglD acetyltransferase activity | shares compounds with PglD inh | Purified C. jejuni PglD, DTNB absorbance 412 nm | inhibition, % at 20 µM | 320 tested, under 10 active;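 active = mean inhibition across replicates of at least 20% with every single replicate also at 20% or more; inconclusive = mean inhibition at least 20% but some replicate falls below 20%; inactive = mean inhibition under 20% and not all replicates reach it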;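 also: initial rate of CoA release by acetyl transfer from AcCoA to the UDP-4-amino sugar; 0% = median of neutral control wells and 100% = median of positive control wells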
Numbers without * were called inactive; ? = inconclusive; . = no result given.

SMILES | Rtt109 Vps75 | CSC inhib | SKKanGAS inh | PfHsp90 set2 | PglD inh | FN deposit inh | PglD inh SP
CC(=O)c1cccc(NC(=O)NCc2cccnc2)c1 | -6 | -8 | -7 | . | 22* | . | 2
CO[C@H]1CN(C)C(=O)c2ccc(NS(=O)(=O)c3ccc(C)cc3)cc2OC[C@@H](C)N(Cc2nccs2)C[C@@H]1C | . | . | . | . | 3 | -1 | .
O=C(O)CC/C(=N\NC(=O)CNC(=O)/C=C/c1ccccc1)c1ccccc1 | 21 | -14 | 0 | -7 | 26* | 15 | 2
COc1ccc(-n2ccnc2)cc1 | 4 | -17 | 14 | 12 | 37* | -4 | 9
O=C(O)[C@H]1CCCC[C@H]1C(=O)Nc1ccc(Nc2ccccc2)cc1 | -12 | -8 | -3 | 12 | 5 | -2 | .
C[C@H]1CN([C@@H](C)CO)C(=O)Cc2cc(NC(=O)NC3CCCCC3)ccc2O[C@@H]1CN(C)C(=O)Nc1cccc2ccccc12 | . | . | . | . | -3 | . | .
COc1ccc(S(=O)(=O)N2CCCCN3[C@H](CO)[C@@H](c4ccc(-c5cccnc5)cc4)[C@@H]3C2)cc1 | . | . | . | . | -9 | . | .
CNNC(=S)Nc1cccc(C(F)(F)F)c1 | . | 2 | -4 | . | -4 | -4 | .
COc1ccc(F)cc1S(=O)(=O)N1CCC(C(N)=O)CC1 | 4 | -8 | 0 | 15 | 22* | . | -3
O=C1CSCN1c1ccc(Cl)cc1 | -6 | -8 | -11 | -13 | 83* | -4 | 9
CC[n+]1c(C)sc2c3ccsc3ccc21 | 1 | -6 | 3 | 11 | . | 8 | .
O=C(C[C@@H]1CC[C@H](NC(=O)Nc2cccc(F)c2)[C@@H](CO)O1)NCC1CC1 | . | . | . | . | -1 | -11 | .
Cc1ccc(CN(c2ccc(C(=O)NCc3ccc4c(c3)OCO4)cc2)S(C)(=O)=O)cc1 | -1 | -11 | 2 | . | 27* | . | -2
O=C(Oc1cccc2cccnc12)c1cccc([N+](=O)[O-])c1 | 7 | -14 | 22 | 11 | . | -4 | .
CO[C@H]1CN(C)C(=O)c2ccc(NC(=O)NC(C)C)cc2OC[C@@H](C)N(C)C[C@H]1C | . | . | . | . | . | -2 | .
O=C(NNS(=O)(=O)c1ccc(Cl)cc1)c1sccc1-n1cccc1 | -6 | 1 | -1 | -65 | 25* | -2 | 6
CCCCOc1ccc(CC(=O)NCC(=O)O)cc1 | -4 | -18 | -17 | -22 | 23* | 2 | -3
COc1ccc(Br)cc1/C=C/C(=O)Nc1ccc(C)cc1 | -9 | 69 | 7 | 27 | -10 | -3 | .
CCCNC(=O)C[C@@H]1C[C@@H]2c3cc(NC(=O)C4CCC4)ccc3O[C@@H]2[C@@H](CO)O1 | . | . | . | . | 4 | -1 | .
COc1ccc(NC(=O)N2CCCc3cc(C)ccc32)c(OC)c1 | 3 | 0 | -4 | 5 | 30* | -1 | -8
Cn1cnnc1SCC(C)(C)NS(=O)(=O)c1ccc(Cl)cc1 | 0 | -10 | 0 | 11 | 29* | -4 | ?
O=[N+]([O-])c1cccc(-c2nnc(-c3ccccc3)o2)c1 | -6 | -13 | 4 | -5 | . | -2 | .
O=C(O)CSc1cc(C(=O)c2ccccc2O)cn2c(=O)c3c4c(sc3nc12)CCCC4 | 13 | . | 7 | -10 | 22* | -14 | 1
CC(=O)OCC1(C)CN(c2ccccc2)N(C(=O)c2ccc(C(C)(C)C)cc2)C1=O (stereo not drawn) | . | . | -3 | 13 | . | 2 | .
COc1cc(/C=C/c2cccc[n+]2C)ccc1OCC(=O)Nc1ccccc1C | -16 | 0 | 3 | 12 | -5 | -3 | .
SMILES | Rtt109 Vps75 | CSC inhib | SKKanGAS inh | PfHsp90 set2 | PglD inh | FN deposit inh | PglD inh SP
O=C(NCCN1CCCCC1)Nc1ccc(F)cc1F | -1 | 1 | 2 | -1 | 24* | 5 | 7
O=C(Nc1ccc(F)cc1)Nc1ccc2c(c1)[C@@H]1C[C@H](CC(=O)N3CCOCC3)O[C@@H](CO)[C@@H]1O2 | . | . | . | . | 1 | -12 | .
COc1cccc(/C=C(/C(=O)OCC(N)=O)c2ccccc2)c1 | 1 | -8 | -5 | 11 | . | -5 | .
COc1cc(NC(=O)Cc2nn(C)c(=O)c3ccccc23)cc(OC)c1 | -8 | -5 | 1 | -12 | 21* | . | -5
O=C(N[C@@H]1CC[C@@H](CCNS(=O)(=O)c2ccc(F)cc2)O[C@@H]1CO)c1cnccn1 | . | . | . | . | -2 | -7 | .
O=C(OCC(=O)N1CCCC1)c1cnc(Cl)c(Cl)c1 | -1 | 0 | . | . | 25* | 1 | -11
CC(=O)c1ccc(S(=O)(=O)N2Cc3ccccc3CC2C(=O)O)cc1 (stereo not drawn) | 1 | -5 | 4 | -13 | 25* | -7 | 0
CC(C)(C)C(=O)C1=C(O)C(=O)N(Cc2ccccc2)C1c1ccccc1F (stereo not drawn) | 3 | -17 | 8 | -62 | 73* | -3 | -11
Oc1ccc(N=Nc2c(O)ccc3ccccc23)cc1 | 8 | 78* | 38 | 127* | -6 | . | .
COc1ccc(CCC(C)NC2CCCCCCC2)cc1 (stereo not drawn) | -7 | 19 | 1 | -6 | -1 | 6 | .
C/C(CC(=O)Nc1ccc(Cl)c(C(F)(F)F)c1)=N\NC(=O)c1cccc(O)c1 | 6 | 3 | -4 | -27 | 4 | -8 | .
COc1cc(CC(=O)NCc2ccco2)cc(OC)c1OC | 4 | . | -8 | -33 | 22* | -6 | -1
CCC(=O)C1=C(O)C(c2cccc(Oc3ccccc3)c2)CCC1=O (stereo not drawn) | . | 13 | 13 | 4 | 28* | -12 | 1
COCc1nc2ccccc2n1CCOc1ccccc1OC | 8 | . | -5 | -183 | 24* | 1 | -1
CN(c1ccccc1)S(=O)(=O)c1ccc2[nH]c(=O)oc2c1 | -9 | -7 | 1 | -4 | 29* | 9 | 3
COc1ccc(-c2nn(-c3ccccc3)cc2/C=C2/SC(=S)N(CCC(=O)O)C2=O)c(C)c1 | -4 | 85* | 48 | -24 | -16 | 3 | .
COc1cc(/C=N/NC(=O)c2ccncc2)ccc1OC(=O)c1ccccc1Cl | -5 | -22 | -5 | -5 | . | -6 | .
COc1ccc(S(=O)(=O)Nc2cccc3c2O[C@@H](CN(C)S(=O)(=O)c2c(C)noc2C)[C@H](C)CN([C@H](C)CO)C3=O)cc1 | . | . | . | . | -5 | . | .
CCn1c(SCc2nc3sc(C(=O)O)c(C)c3c(=O)[nH]2)nc2ccccc21 | -6 | . | 17 | 1 | 28* | . | 47*
c1ccc(C2=Nn3c(nnc3-c3cccs3)SC2)cc1 | 8 | -17 | -1 | -32 | . | 9 | .
O=C(Nc1ccccc1N1CCN(c2ccc(F)cc2)CC1)C12CC3CC(CC(C3)C1)C2 | 10 | 14 | 13 | -5 | 7 | -4 | .
